Test results taken from ChEMBL document CHEMBL3102754, “3D-QSAR study of adamantyl N-benzylbenzamides as melanogenesis inhibitors” (Bioorg Med Chem Lett, 2014).

Tested on: B16
Experiment: Antimelanogenic activity in mouse B16 cells after 4 days by spectrophotometry
Format: functional, cell-based
Conditions: B16, 96 h
Procedure, shortened: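 Cells seeded at 2 × 10^5 cells/mL and treated in triplicate, with medium changed daily. After 4 d of culture, cells lysed in 1 N NaOH and crude extract transferred for melanin content reading.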

Structure (SMILES)	IC50
O=C(NCc1cc(O)ccc1O)c1ccc(O)cc1O	24.2 µM
O=C(NCc1ccc(O)c(O)c1)c1ccc(O)cc1O	8 µM
COc1ccc(CNC(=O)c2cc(C34CC5CC(CC(C5)C3)C4)c(O)cc2O)c(O)c1	5.71 µM
COc1cc(CNC(=O)c2ccc(O)c(C34CC5CC(CC(C5)C3)C4)c2)cc(OC)c1	4.44 µM
O=C(NCc1cc(O)ccc1O)c1cc(C23CC4CC(CC(C4)C2)C3)c(O)cc1O	0.729 µM
COc1cc(O)c(C(=O)NCCc2ccc(O)c(O)c2)cc1C12CC3CC(CC(C3)C1)C2	1.25 µM
COc1cc(O)c(C(=O)NCc2ccc(O)c(O)c2)cc1C12CC3CC(CC(C3)C1)C2	1.29 µM
O=C(NCCc1ccc(O)cc1)c1cc(C23CC4CC(CC(C4)C2)C3)c(O)cc1O	1.1 µM
COc1ccc(CCNC(=O)c2cc(C34CC5CC(CC(C5)C3)C4)c(O)cc2O)cc1OC	4.08 µM
COc1ccc(CNC(=O)c2ccc(OC)c(C34CC5CC(CC(C5)C3)C4)c2)cc1OC	5 µM
COc1ccc(CNC(=O)c2cc(C34CC5CC(CC(C5)C3)C4)c(O)cc2O)cc1OC	3.81 µM
O=C(NCc1ccc(O)c(O)c1)c1ccc(O)cc1	55 µM
COc1ccc(CNC(=O)c2ccc(O)c(C34CC5CC(CC(C5)C3)C4)c2)cc1OC	3.86 µM
COc1ccc(OC)c(CNC(=O)c2ccc(O)c(C34CC5CC(CC(C5)C3)C4)c2)c1	5.41 µM
O=C(NCc1ccc(O)cc1)c1cc(C23CC4CC(CC(C4)C2)C3)c(O)cc1O	1.23 µM
COc1ccc(OC)c(CNC(=O)c2cc(C34CC5CC(CC(C5)C3)C4)c(O)cc2O)c1	4.1 µM
COc1cc(CNC(=O)c2cc(C34CC5CC(CC(C5)C3)C4)c(O)cc2O)cc(OC)c1OC	2.94 µM
COc1cc(O)c(C(=O)NCCc2ccc(O)cc2)cc1C12CC3CC(CC(C3)C1)C2	1.92 µM
COc1ccccc1CNC(=O)c1cc(C23CC4CC(CC(C4)C2)C3)c(O)cc1O	2.31 µM
COc1ccc(C(=O)NCCc2ccc(O)c(O)c2)cc1C12CC3CC(CC(C3)C1)C2	2.33 µM
COc1ccc(C(=O)NCCc2ccc(O)c(O)c2)c(OC)c1	11 µM
COc1ccc(C(=O)NCCc2ccc(O)c(O)c2)cc1	23 µM
COc1cc(CNC(=O)c2cc(C34CC5CC(CC(C5)C3)C4)c(O)cc2O)cc(OC)c1	2.57 µM
COc1ccc(C(=O)NCc2ccc(O)c(O)c2)cc1	10 µM
COc1ccc(C(=O)NCc2ccc(O)c(O)c2)c(O)c1	8 µM
O=C(NCc1ccc(O)cc1O)c1cc(C23CC4CC(CC(C4)C2)C3)c(O)cc1O	1.2 µM

The remaining compounds from weak to strong by IC50, led by results:

IC50	Structure (SMILES)
75 µM	O=C(NCCc1ccc(O)c(O)c1)c1ccc(O)cc1
27 µM	COc1ccc(C(=O)NCCc2ccc(O)cc2)c(OC)c1
8.99 µM	COc1ccc(C(=O)NCc2ccc(O)c(O)c2)c(OC)c1
5.02 µM	COc1cc(CNC(=O)c2ccc(OC)c(C34CC5CC(CC(C5)C3)C4)c2)cc(OC)c1
5 µM	COc1ccc(C(=O)NCCc2ccc(O)cc2)c(O)c1
4.5 µM	COc1ccc(CCNC(=O)c2ccc(OC)c(C34CC5CC(CC(C5)C3)C4)c2)cc1OC
4.33 µM	O=C(NCCc1ccc(O)c(O)c1)c1cc(C23CC4CC(CC(C4)C2)C3)c(O)cc1O
3.69 µM	COc1ccc(CNC(=O)c2cc(C34CC5CC(CC(C5)C3)C4)c(O)cc2O)c(OC)c1
3.41 µM	COc1ccc(C(=O)NCCc2ccc(O)cc2)cc1C12CC3CC(CC(C3)C1)C2
3.14 µM	COc1ccc(OC)c(CNC(=O)c2ccc(OC)c(C34CC5CC(CC(C5)C3)C4)c2)c1
2.57 µM	O=C(NCc1ccc(O)c(O)c1)c1ccc(O)c(C23CC4CC(CC(C4)C2)C3)c1
2.5 µM	O=C(NCc1ccc(O)c(O)c1)c1cc(C23CC4CC(CC(C4)C2)C3)c(O)cc1O
2.23 µM	COc1ccc(C(=O)NCc2ccc(O)c(O)c2)cc1C12CC3CC(CC(C3)C1)C2
2.09 µM	O=C(NCCc1ccc(O)c(O)c1)c1ccc(O)c(C23CC4CC(CC(C4)C2)C3)c1
1.4 µM	COc1ccc(C(=O)NCc2ccc(O)cc2O)cc1C12CC3CC(CC(C3)C1)C2
1.2 µM	COc1cc(OC)c(C23CC4CC(CC(C4)C2)C3)cc1C(=O)NCCc1ccc(O)cc1
0.899 µM	O=C(NCc1ccc(O)cc1O)c1ccc(O)c(C23CC4CC(CC(C4)C2)C3)c1
